In ChEMBL document CHEMBL4270484, “Synthesis and Characterization of a Phosphate Prodrug of Isoliquiritigenin” (J Nat Prod, 2017):
Values after ≈ are worked out from the molar mass of the structure shown.

Experiments:
[1] = Stability in pH 7.4 PBS buffer at 37 degC incubated for 24 hrs by UPLC analysis; type: physicochemical; details: pH 7.4, 24 h
[2] = Stability of the compound in pH 7.4 phosphate buffer solution at -20 degC incubated for 16 days; type: physicochemical
[3] = test system: Mus musculus; test: Reduction in IL6 gene expression in lungs of C57BL/6 mouse infected with Influenza A virus (A/Puerto Rico/8/1934(H1N1)) at 10 mg/kg, ip starting on the same day as infection and continued daily until day 3 postinfection by real-time PCR analysis; type: functional; set-up: scale not given: the % may be the effect or the level left
How it was run: (§1)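 Female C57BL/6 mice, 6–8 weeks old, infected intranasally with PR8 and given 10 mg/kg in saline by ip injection. On day 3 p.i., lungs were homogenized in Ribozol. 500 ng RNA was reverse-transcribed and run in SYBR green qPCR. Fold change versus uninfected mice was calculated by 2ΔΔCt with 18S normalization. Means ± SD from three experiments, 3–4 mice per group.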

[4] = Solubility in pH 7.4 PBS at 3.83 mg in 100 ul solution sonicated for 5 mins followed by incubation at room temperature for 30 mins; type: physicochemical
How it was run: (§2)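 Solid suspended in PBS pH 7.4 at the stated amount and volume, sonicated 5 min, held 30 min at room temperature, then diluted 1:1 stepwise until a clear solution. Solubility judged by visual inspection as partial or soluble.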

[5] = Stability of the compound in pH 7.4 phosphate buffer solution at 4 degC incubated for 16 days; type: physicochemical
[6] = Solubility in pH 7.4 PBS at 3.83 mg in 200 ul solution sonicated for 5 mins followed by incubation at room temperature for 30 mins; type: physicochemical; how it was run: as §2
[7] = test system: Mus musculus; test: Reduction in CCL4 gene expression in lungs of C57BL/6 mouse infected with Influenza A virus (A/Puerto Rico/8/1934(H1N1)) at 10 mg/kg, ip starting on the same day as infection and continued daily until day 3 postinfection by real-time PCR analysis; type: functional; set-up: scale not given: the % may be the effect or the level left; how it was run: as §1
[8] = Drug metabolism in C57BL/6 mouse lung extracts assessed as half life for isoliquiritigenin formation by UPLC analysis; type: ADME, tissue-based
How it was run: (§3)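 Mouse plasma (cardiac puncture, heparin, spun 2000g 10 min 4 °C) or lung homogenate in 0.9% saline (spun 400g 5 min), n = 3 mice, stored −80 °C. 27 μL matrix plus 5 μL of 1 mM prodrug in PBS pH 7.4, 37 °C; lung 5–20 min, plasma 40–240 min. Stopped with CH3CN, centrifuged, UPLC at 360 nm with Fmoc-glycine reference; remaining fraction from prodrug/parent AUC ratio.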

[9] = Stability of the compound in amophous solid form at ambient temperature incubated for 16 days; type: physicochemical; details: 384 h
[10] = Drug metabolism in C57BL/6 mouse plasma assessed as half life for isoliquiritigenin formation by UPLC analysis; type: ADME, cell-free; how it was run: as §3
[11] = Solubility in pH 7.4 PBS at 3.83 mg in 400 ul solution sonicated for 5 mins followed by incubation at room temperature for 30 mins; type: physicochemical; how it was run: as §2
[12] = Solubility in pH 7.4 PBS sonicated for 5 mins followed by incubation at room temperature for 30 mins; type: physicochemical; how it was run: as §2
[13] = Stability of the compound in amophous solid form at -20 degC incubated for 16 days; type: physicochemical
[14] = Solubility in pH 7.4 PBS at 0.5 mg in 8 ul solution sonicated for 5 mins followed by incubation at room temperature for 30 mins; type: physicochemical; how it was run: as §2
[15] = test system: Influenza A virus; test: Antiviral activity against Influenza A virus (A/Puerto Rico/8/1934(H1N1)) infected in MDCK cells infected with supernatants from virus-infected human Calu3 cells treated with compound for 2 days assessed as reduction in viral replication by crystal violet staining based viral plaque assay; type: functional, organism-based; details: 48 h
[16] = Solubility in pH 7.4 PBS at 0.5 mg in 4 ul solution sonicated for 5 mins followed by incubation at room temperature for 30 mins; type: physicochemical; how it was run: as §2
[17] = Solubility in pH 7.4 PBS at 0.5 mg in 2 ul solution sonicated for 5 mins followed by incubation at room temperature for 30 mins; type: physicochemical; how it was run: as §2
[18] = Solubility in pH 7.4 PBS at 0.5 mg in 128 ul solution sonicated for 5 mins followed by incubation at room temperature for 30 mins; type: physicochemical; how it was run: as §2
[19] = Solubility in pH 7.4 PBS at 0.5 mg in 16 ul solution sonicated for 5 mins followed by incubation at room temperature for 30 mins; type: physicochemical; how it was run: as §2
[20] = Solubility in pH 7.4 PBS at 0.5 mg in 64 ul solution sonicated for 5 mins followed by incubation at room temperature for 30 mins; type: physicochemical; how it was run: as §2
[21] = Solubility in pH 7.4 PBS at 0.5 mg in 32 ul solution sonicated for 5 mins followed by incubation at room temperature for 30 mins; type: physicochemical; how it was run: as §2
[22] = phosphate buffer solution, pH 7.4, read-out: Stability

**Q.** Which Stability [1] does the source give for `N.O=C(/C=C/c1ccc(OCOP(=O)(O)O)cc1)c1ccc(O)cc1O` here?
**A.** The Stability was “Stable”.

**Q.** What about the Stability ([2]; buffer, pH 7.4, 384 h) of the same molecule?
**A.** The Stability was “Stable”.

**Q.** What about the Activity [3] of the same molecule?
**A.** Its Activity is 80%.

**Q.** And the solubility at 0.5 h [4]?
**A.** Its solubility at 0.5 h is 100 mM.

**Q.** What about the Stability ([5]; buffer, pH 7.4, 384 h) of the same molecule?
**A.** Its Stability is “Stable”.

**Q.** And the solubility at 0.5 h [6]?
**A.** The solubility at 0.5 h was 50 mM.

**Q.** What about the Activity [7] of the same molecule?
**A.** The Activity was 62.5%.

**Q.** What about the t1/2 [8] of the same molecule?
**A.** Its t1/2 is 10.8 min.

**Q.** What about the Stability [9] of the same molecule?
**A.** The Stability was 2 weeks.

**Q.** What about the t1/2 [10] of the same molecule?
**A.** The t1/2 was 100 min.

**Q.** What about the solubility at 0.5 h [11] of the same molecule?
**A.** Its solubility at 0.5 h is 25 mM.

**Q.** And the solubility at 0.5 h [12]?
**A.** Its solubility at 0.5 h is 25 mM.

**Q.** And the Stability ([13]; 384 h)?
**A.** Its Stability is 6 months.

**Q.** For `O=C(/C=C/c1ccc(O)cc1)c1ccc(O)cc1O` [ISOLIQUIRITIGENIN], which Stability [1] is on record?
**A.** The Stability was “Stable”.

**Q.** And the solubility at 0.5 h [14]?
**A.** Its solubility at 0.5 h is 250 mM (≈ 64.1 mg/mL).

**Q.** What about the EC50 [15] of the same molecule?
**A.** Its EC50 is 24.7 µM.

**Q.** What about the solubility at 0.5 h [16] of the same molecule?
**A.** Its solubility at 0.5 h is 500 mM (≈ 128 mg/mL).

**Q.** And the solubility at 0.5 h [17]?
**A.** Its solubility at 0.5 h is 1000 mM (≈ 256 mg/mL).

**Q.** And the solubility at 0.5 h [18]?
**A.** The solubility at 0.5 h was 15.3 mM (≈ 3.92 mg/mL).

**Q.** What about the Stability [8] of the same molecule?
**A.** The Stability was “Stable”.

**Q.** And the solubility at 0.5 h [19]?
**A.** The solubility at 0.5 h was 125 mM (≈ 32 mg/mL).

**Q.** And the solubility at 0.5 h [12]?
**A.** The solubility at 0.5 h was 0.0153 mM (≈ 0.00392 mg/mL).

**Q.** And the solubility at 0.5 h [20]?
**A.** The solubility at 0.5 h was 31.2 mM (≈ 8 mg/mL).

**Q.** What about the solubility at 0.5 h [21] of the same molecule?
**A.** The solubility at 0.5 h was 62.5 mM (≈ 16 mg/mL).

**Q.** Which remaining at 384 h [2, 22] does the source give for `O=C(/C=C/c1ccc(OCOP(=O)(O)O)cc1)c1ccc(O)cc1O` here?
**A.** Its remaining at 384 h is 80%.

**Q.** And the remaining at 384 h [5, 22]?
**A.** The remaining at 384 h was 60%.

**Q.** What about the remaining at 384 h ([13]; amorphous solid form, read-out: Stability) of the same molecule?
**A.** Its remaining at 384 h is 80%.
